pEC50, pKd, pKi: −log10 of the molar value.
Key:
[1] = biological target: T1, 5-hydroxytryptamine receptor 4 (Homo sapiens, UniProt Q13639); experiment: Binding affinity was determined against cloned 5-hydroxytryptamine 4E receptor isoform expressed in C6 glial cells incubated with 0.2 nM [3H]GR-113808; type: cell-based
[2] = biological target: T1, 5-hydroxytryptamine receptor 4; experiment: Binding affinity was determined against cloned 5-hydroxytryptamine 4C receptor isoform expressed in COS-7 cells; type: cell-based
[3] = biological target: T1, 5-hydroxytryptamine receptor 4; experiment: Binding affinity was determined against cloned 5-hydroxytryptamine 4D receptor isoform expressed in COS-7 cells; type: cell-based
[4] = biological target: T1, 5-hydroxytryptamine receptor 4; experiment: Binding affinity was determined against cloned 5-hydroxytryptamine 4A receptor isoform expressed in COS-7 cells; type: cell-based
[5] = biological target: T1, 5-hydroxytryptamine receptor 4; experiment: Binding affinity was determined against cloned 5-hydroxytryptamine 4B receptor isoform expressed in COS-7 cells; type: cell-based
[6] = biological target: T1, 5-hydroxytryptamine receptor 4; experiment: ,Antagonism of stimulation of 5-hydroxytryptamine receptor on the L-type calcium current (I Ca) in isolated human atrial myocytes; type: functional, cell-based, Cardiac atrium
[7] = biological target: T1, 5-hydroxytryptamine receptor 4; experiment: Concentration required to produce half-maximal response against 5-hydroxytryptamine receptor on the L-type calcium current (I Ca) in isolated human atrial myocytes; type: cell-based, Cardiac atrium
Method in brief: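 Whole-cell patch clamp on enzymatically dissociated human atrial myocytes, room temperature (19–25 °C); Cs-based internal, pCa 8.5; I_Ca at 0 mV every 8 s, peak minus current at end of 400-ms pulse.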

T1 sequence (Q13639 whole entry, canonical isoform): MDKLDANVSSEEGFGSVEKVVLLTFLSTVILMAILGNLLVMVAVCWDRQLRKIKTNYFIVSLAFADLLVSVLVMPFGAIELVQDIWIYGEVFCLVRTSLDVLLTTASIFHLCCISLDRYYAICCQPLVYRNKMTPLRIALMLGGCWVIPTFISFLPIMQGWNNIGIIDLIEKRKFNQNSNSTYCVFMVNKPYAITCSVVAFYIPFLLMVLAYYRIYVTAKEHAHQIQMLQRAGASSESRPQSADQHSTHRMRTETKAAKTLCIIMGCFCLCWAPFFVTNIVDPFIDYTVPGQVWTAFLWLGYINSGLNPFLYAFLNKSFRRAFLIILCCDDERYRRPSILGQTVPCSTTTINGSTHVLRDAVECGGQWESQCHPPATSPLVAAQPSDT

| SMILES | pKi [1] | other results |
| --- | --- | --- |
| COc1cc(N)c(Cl)cc1C(=O)OCCN1CCN(c2cccc(C(F)(F)F)c2)CC1 | 6.70 |  |
| COc1cc(N)c(Cl)cc1C(=O)OCCN1CCN(C)CC1 | < 6.00 |  |
| COc1cc(N)c(Cl)cc1C(=O)OCCN1CCN(c2ccc(Cl)nn2)CC1 | 8.70 |  |
| COc1cc(N)c(Cl)cc1C(=O)OCCN1CCN(c2cnc(Cl)nc2)CC1 | 8.01 |  |
| COc1cc(N)c(Cl)cc1C(=O)OCCCN1CCN(c2ccccc2)CC1 | 7.94 |  |
| COc1cc(N)c(Cl)cc1C(=O)OCCN1CCN(c2ccccc2F)CC1 | 7.77 |  |
| COc1cc(N)c(Cl)cc1C(=O)OCCN1CCN(c2ccncn2)CC1 | 8.04 |  |
| COc1cc(N)c(Cl)cc1C(=O)OCCN1CCN(c2cnccn2)CC1 | 8.85 |  |
| COc1cc(N)c(Cl)cc1C(=O)OCCN1CCN(c2ccccc2Cl)CC1 | 6.53 |  |
| COc1ccc(N2CCN(CCOC(=O)c3cc(Cl)c(N)cc3OC)CC2)cc1 | 7.75 |  |
| COc1cc(N)c(Cl)cc1C(=O)OCCN1CCN(c2cccc(Cl)c2)CC1 | 6.79 |  |
| COc1cc(N)c(Cl)cc1C(=O)OCCN1CCN(Cc2ccccc2)CC1 | 6.62 |  |
| COc1cc(N)c(Cl)cc1C(=O)OCCN1CCN(c2ccc(Cl)cc2)CC1 | 6.15 |  |
| COc1cc(N)c(Cl)cc1C(=O)OCCN1CCN(c2ccccc2)CC1 | 7.84 | pKi [2]: 7.90; pKi [3]: 7.49; pKi [4]: 7.64; pKi [5]: 7.26 |
| Cn1cc(C(=O)OCC2CCN(CCNS(C)(=O)=O)CC2)c2ccccc21 | 10.00 |  |
| COc1cc(N)c(Cl)cc1C(=O)OCCN1CCN(c2ccncc2)CC1 | 8.46 |  |
| COc1cc(N)c(Cl)cc1C(=O)OCCN1CCN(c2ccccn2)CC1 | 8.82 |  |
| COc1cccc(N2CCN(CCOC(=O)c3cc(Cl)c(N)cc3OC)CC2)c1 | 8.52 |  |
| COc1cc(N)c(Cl)cc1C(=O)OCCN1CCN(c2cccc3ccccc23)CC1 | < 6.00 |  |
| COc1cc(N)c(Cl)cc1C(=O)OCCN1CCN(C(=O)OC(C)(C)C)CC1 | < 6.00 |  |
| COc1cc(N)c(Cl)cc1C(=O)OCCN1CCN(c2cccnn2)CC1 | 8.85 |  |
| COc1cc(N)c(Cl)cc1C(=O)OCCN1CCNCC1 | < 6.00 |  |
| COc1cc(N)c(Cl)cc1C(=O)OCCN1CCN(c2ccc(F)cc2)CC1 | 7.64 |  |
| COc1cc(N)c(Cl)cc1C(=O)OCCN1CCN(c2ncccn2)CC1 | 9.00 | pKi [2]: 8.61; pKd [6]: 9.15; pKi [3]: 8.15; pKi [4]: 8.46; pEC50 [7]: 8.35; pKi [5]: 8.09 |
| CCOC(=O)N1CCN(CCOC(=O)c2cc(Cl)c(N)cc2OC)CC1 | 7.64 |  |
| COc1cc(N)c(Cl)cc1C(=O)OCCN1CCN(c2ccccc2OC)CC1 | 7.19 |  |

Reference: ChEMBL document CHEMBL1133682, “New arylpiperazine derivatives as antagonists of the human cloned 5-HT(4) receptor isoforms” (J Med Chem, 2000)
